Measurements published in ChEMBL document CHEMBL1649132, “Dry powder nitroimidazopyran antibiotic PA-824 aerosol for inhalation” (Antimicrob Agents Chemother, 2009).

Experiments:
[1] = Chemical stability of the compound at 40 degC; format: physicochemical
[2] = Chemical stability of the compound after 6 months; format: physicochemical; conditions: 4383 h
[3] = Chemical stability of the compound after 12 months; format: physicochemical; conditions: 8766 h
[4] = test system: Cavia porcellus; test: AUC (0 to infinity) in guinea pig at 20 mg/kg, iv by HPLC method; format: ADME, organism-based, Plasma; parameters: time infinity, dose 20 mg/kg, route intravenous; conditions: in vivo
How it was run: (§1)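 Healthy male guinea pigs (463.86 ± 65.11 g), jugular vein cannulated 24 h before dosing; n = 6 or 7 per group. Dosing was i.v. solution 20 mg/kg, oral gavage of mixed micelle suspension (10% hydroxypropyl-β-cyclodextrin, 10% lecithin) 40 mg/kg, or intratracheal insufflation of porous dry powder at nominal 20, 40, 60 mg/kg. For insufflation, the delivered dose was taken by weighing the device before and after. Blood was drawn 0–24 h (to 32 h at 60 mg/kg) and plasma assayed by validated HPLC-UV (standards 0.20–50 µg/ml).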

[5] = Elimination rate constant in guinea pig at 20 mg/kg, iv by HPLC method; format: ADME, organism-based, Cavia porcellus; parameters: dose 20 mg/kg, route intravenous; conditions: in vivo; how it was run: as §1
[6] = Half life in guinea pig at 20 mg/kg, iv by HPLC method; format: ADME, organism-based, Cavia porcellus; parameters: dose 20 mg/kg, route intravenous; conditions: in vivo; how it was run: as §1
[7] = Mean residence time in guinea pig at 20 mg/kg, iv by HPLC method; format: ADME, organism-based, Cavia porcellus; parameters: dose 20 mg/kg, route intravenous; conditions: in vivo; how it was run: as §1
[8] = Cmax in guinea pig at 20 mg/kg, iv by HPLC method; format: ADME, organism-based, Cavia porcellus; parameters: dose 20 mg/kg, route intravenous; conditions: in vivo; how it was run: as §1
[9] = Tmax in guinea pig at 20 mg/kg, iv by HPLC method; format: ADME, organism-based, Cavia porcellus; parameters: dose 20 mg/kg, route intravenous; conditions: in vivo; how it was run: as §1
[10] = test system: Cavia porcellus; test: AUC (0 to infinity) in guinea pig at 40 mg/kg, po by HPLC method; format: ADME, organism-based, Plasma; parameters: time infinity, dose 40 mg/kg, route oral; conditions: in vivo; how it was run: as §1
[11] = Elimination rate constant in guinea pig at 40 mg/kg, po by HPLC method; format: ADME, organism-based, Cavia porcellus; parameters: dose 40 mg/kg, route oral; conditions: in vivo; how it was run: as §1
[12] = Half life in guinea pig at 40 mg/kg, po by HPLC method; format: ADME, organism-based, Cavia porcellus; parameters: dose 40 mg/kg, route oral; conditions: in vivo; how it was run: as §1
[13] = Mean residence time in guinea pig at 40 mg/kg, po by HPLC method; format: ADME, organism-based, Cavia porcellus; parameters: dose 40 mg/kg, route oral; conditions: in vivo; how it was run: as §1
[14] = Cmax in guinea pig at 40 mg/kg, po by HPLC method; format: ADME, organism-based, Cavia porcellus; parameters: dose 40 mg/kg, route oral; conditions: in vivo; how it was run: as §1
[15] = Tmax in guinea pig at 40 mg/kg, po by HPLC method; format: ADME, organism-based, Cavia porcellus; parameters: dose 40 mg/kg, route oral; conditions: in vivo; how it was run: as §1
[16] = test system: Cavia porcellus; test: Bioavailability (0 to infinity) in guinea pig at 40 mg/kg, po by HPLC method; format: ADME, organism-based; conditions: in vivo; how it was run: as §1
[17] = AUC (0 to infinity) in guinea pig at 20 mg/kg, administered via intratracheal insufflation by HPLC method; format: ADME, organism-based, Cavia porcellus; parameters: time infinity, dose 20 mg/kg, route endotracheal; conditions: plasma, inhaled or intranasal; how it was run: as §1
[18] = Elimination rate constant in guinea pig at 20 mg/kg, administered via intratracheal insufflation by HPLC method; format: ADME, organism-based, Cavia porcellus; parameters: dose 20 mg/kg, route endotracheal; conditions: in vivo, inhaled or intranasal; how it was run: as §1
[19] = Half life in guinea pig at 20 mg/kg, administered via intratracheal insufflation by HPLC method; format: ADME, organism-based, Cavia porcellus; parameters: dose 20 mg/kg, route endotracheal; conditions: in vivo, inhaled or intranasal; how it was run: as §1
[20] = Mean residence time in guinea pig at 20 mg/kg, administered via intratracheal insufflation by HPLC method; format: ADME, organism-based, Cavia porcellus; parameters: dose 20 mg/kg, route endotracheal; conditions: in vivo, inhaled or intranasal; how it was run: as §1
[21] = Cmax in guinea pig at 20 mg/kg, administered via intratracheal insufflation by HPLC method; format: ADME, organism-based, Cavia porcellus; parameters: dose 20 mg/kg, route endotracheal; conditions: in vivo, inhaled or intranasal; how it was run: as §1
[22] = Tmax in guinea pig at 20 mg/kg, administered via intratracheal insufflation by HPLC method; format: ADME, organism-based, Cavia porcellus; parameters: dose 20 mg/kg, route endotracheal; conditions: in vivo, inhaled or intranasal; how it was run: as §1
[23] = Bioavailability (0 to infinity) in guinea pig at 20 mg/kg, administered via intratracheal insufflation by HPLC method; format: ADME, organism-based, Cavia porcellus; conditions: in vivo, inhaled or intranasal; how it was run: as §1
[24] = Bioavailability in guinea pig at 20 mg/kg, administered via intratracheal insufflation by HPLC method; format: ADME, organism-based, Cavia porcellus; conditions: in vivo, inhaled or intranasal; how it was run: as §1
[25] = AUC (0 to infinity) in guinea pig at 40 mg/kg, administered via intratracheal insufflation by HPLC method; format: ADME, organism-based, Cavia porcellus; parameters: time infinity, dose 40 mg/kg, route endotracheal; conditions: plasma, inhaled or intranasal; how it was run: as §1
[26] = Elimination rate constant in guinea pig at 40 mg/kg, administered via intratracheal insufflation by HPLC method; format: ADME, organism-based, Cavia porcellus; parameters: dose 40 mg/kg, route endotracheal; conditions: in vivo, inhaled or intranasal; how it was run: as §1

O=[N+]([O-])c1cn2c(n1)OC[C@@H](OCc1ccc(OC(F)(F)F)cc1)C2 [PRETOMANID]
Stability [1]: Stable | Stability [2]: Unstable | Stability [3]: Stable | AUC [4]: 26.54 µg·h/mL | k el [5]: 0.000103 s⁻¹ | half-life [6]: 115 min | MRT [7]: 2.69 h | Cmax [8]: 9190 ng/mL | Tmax [9]: 6.6 min | AUC [10]: 25.77 µg·h/mL | k el [11]: 8.33e-05 s⁻¹ | half-life [12]: 146 min | MRT [13]: 5.37 h | Cmax [14]: 4140 ng/mL | Tmax [15]: 4 h | F [16]: 0.56% | AUC(0-inf) [17]: 14800 ng·h/mL | k el [18]: 6.67e-05 s⁻¹ | half-life [19]: 170 min | MRT [20]: 5.17 h | Cmax [21]: 2010 ng/mL | Tmax [22]: 4.33 h | bioavailability [23]: 0.59% | bioavailability [24]: 2.11% | AUC(0-inf) [25]: 32300 ng·h/mL | k el [26]: 4.72e-05 s⁻¹
